pEC50, pKi: −log10 of the molar value. Active and inactive are the calls of the source. No cut-off for these calls is given here.
What was measured:
[1] = system: Mus musculus; assay: Effect of compound on chronic morphine pelleted Swiss Webster mouse model assessed as decrease in wet-dog shake symptom at 1 mg/kg, sc and measured for 20 mins by withdrawal assay; assay type: functional, organism-based
How it was run: (§1)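 Male Swiss-Webster mice made dependent with chronic morphine pellets. Compound is injected and wet-dog shakes, paw tremors and jumps are counted over 20 min after each injection.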

[2] = system: Mus musculus; assay: Effect of compound on chronic morphine pelleted Swiss Webster mouse model assessed as decrease in paw tremors symptom at 1 mg/kg, sc and measured for 20 mins by withdrawal assay; assay type: functional, organism-based; how it was run: as §1
[3] = system: Mus musculus; assay: Effect of compound on chronic morphine pelleted Swiss Webster mouse model assessed as decrease in jump symptom at 1 mg/kg, sc and measured for 20 mins by withdrawal assay; assay type: functional, organism-based; how it was run: as §1
[4] = system: Mus musculus; assay: Antinociceptive activity in Swiss Webster mouse assessed as inhibition of morphine induced latency to tail withdrawal at 10 mg/kg, sc preincubated for 5 mins followed by morphine addition and measured after 20 mins by warm water tail immersion assay; assay type: functional, organism-based; details: time 25.0 min
How it was run: (§2)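 Male Swiss-Webster mice (n = 5). Compound is given s.c. at time 0 (10 mg/kg in the single-dose screen, a dose range for AD50), and morphine 10 mg/kg follows 5 min later. Tail flick is tested in 56 ± 0.1 °C water 20 min after morphine and scored as % MPE. Saline and morphine alone are the controls.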

[5] = target: Mu-type opioid receptor (Mus musculus) (UniProt P42866); assay: Binding affinity to mouse mu opioid receptor expressed in CHO cell membrane assessed as stimulation of [35S]-GTPgammaS binding by measuring maximal efficacy incubated for 1.5 hrs by scintillation spectroscopy analysis relative DAMGO; assay type: cell membranes
How it was run: (§3)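 MOR [35S]GTPγS functional assay in MOR-CHO membranes (Bmax about 2.5–4 pmol/mg). Efficacy is expressed as % of the maximal stimulation by full agonist DAMGO.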

[6] = target: T1, Mu-type opioid receptor (Mus musculus, UniProt P42866); assay: Binding affinity to mouse mu opioid receptor expressed in CHO cell membrane assessed as inhibition constant incubated for 1.5 hrs by competitive radioligand binding assay; assay type: cell membranes
[7] = target: T1, Mu-type opioid receptor; assay: Binding affinity to mouse mu opioid receptor expressed in CHO cell membrane assessed as [35S]GTPgammaS binding incubated for 1.5 hrs by liquid scintillation counter analysis; assay type: cell membranes; how it was run: as §3
[8] = species on record: Mus musculus; assay: Selectivity ratio, ratio of Ki for binding affinity to mouse kappa opioid receptor expressed in CHO cell membrane to Ki for binding affinity to mouse mu opioid receptor expressed in CHO cell membrane
[9] = target: Kappa-type opioid receptor (Mus musculus, UniProt P33534); assay: Binding affinity to mouse kappa opioid receptor expressed in CHO cell membrane assessed as inhibition constant incubated for 1.5 hrs by competitive radioligand binding assay; assay type: cell membranes
[10] = Selectivity ratio, ratio of Ki for binding affinity to human delta opioid receptor expressed in CHO cell membrane to Ki for binding affinity to mouse mu opioid receptor expressed in CHO cell membrane
[11] = system: Mus musculus; assay: Antinociceptive activity in Swiss Webster mouse assessed as increase in latency to tail withdrawal at 10 mg/kg, sc observed for 20 mins by warm water tail immersion assay; assay type: functional, organism-based
How it was run: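 Male Swiss-Webster mice (23–35 g, 7–8 weeks), n = 5. Compound given 10 mg/kg s.c. at time 0. Tail-flick latency is measured in 56 ± 0.1 °C water and expressed as % maximum possible effect against saline vehicle.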

[12] = target: Kappa-type opioid receptor (Mus musculus) (UniProt P33534); assay: Binding affinity to mouse kappa opioid receptor expressed in CHO cell membrane assessed as stimulation of [35S]-GTPgammaS binding by measuring maximal efficacy incubated for 1.5 hrs by scintillation spectroscopy analysis relative U50488H; assay type: cell membranes; details: filed as modulator
How it was run: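 KOR [35S]GTPγS functional assay in KOR-expressing CHO membranes. Efficacy is expressed as % of the maximal stimulation by full agonist U50,488H, with EC50 also determined. Mean of at least three independent experiments.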

[13] = system: Mus musculus; assay: Antinociceptive activity in sc dosed Swiss Webster mouse assessed as inhibition of morphine induced latency to tail withdrawal preincubated for 5 mins followed by morphine addition and measured after 20 mins by warm water tail immersion assay; assay type: functional; details: 25 min; how it was run: as §2
[14] = target: Kappa-type opioid receptor (Mus musculus) (UniProt P33534); assay: Binding affinity to mouse kappa opioid receptor expressed in CHO cell membrane assessed as stimulation of [35S]-GTPgammaS binding by measuring maximal efficacy incubated for 1.5 hrs by scintillation spectroscopy analysis relative SNC80; assay type: cell membranes; details: filed as modulator
[15] = system: Mus musculus; assay: Effect of compound on chronic morphine pelleted Swiss Webster mouse model assessed as decrease in paw tremors symptom at 50 mg/kg, sc and measured for 20 mins by withdrawal assay; assay type: functional, organism-based
[16] = system: Mus musculus; assay: Effect of compound on chronic morphine pelleted Swiss Webster mouse model assessed as decrease in jump symptom at 50 mg/kg, sc and measured for 20 mins by withdrawal assay; assay type: functional, organism-based
[17] = system: Mus musculus; assay: Effect of compound on chronic morphine pelleted Swiss Webster mouse model assessed as decrease in wet-dog shake symptom at 50 mg/kg, sc and measured for 20 mins by withdrawal assay; assay type: functional, organism-based

Row | Compound | Activity [1] | Activity [2] | Activity [3] | Activity [4] | Emax [5] | pKi [6] | pEC50 [7] | Ratio Ki [8] | pKi [9] | Ratio Ki [10] | Emax ([5]; filed as modulator) | Activity [11] | Emax [12] | ED50 [13] | Emax [14] | Activity [15] | Activity [16] | Activity [17]
1 | C=CCN1CC[C@]23c4c5ccc(O)c4O[C@H]2C(=O)CC[C@@]3(O)[C@H]1C5 | Active | Active | Active |  |  |  |  |  |  |  |  |  |  |  |  |  |  | 
2 | O=Cc1c[nH]c2c(C(=O)N[C@H]3CC[C@@]4(O)[C@H]5Cc6ccc(O)c7c6[C@@]4(CCN5CC4CC4)[C@H]3O7)cccc12 |  |  |  | inactive | 8.24% | 9.60 | 9.05 | 11.3 | 8.55 | 47.5 |  |  |  |  |  |  |  | 
3 | O=C(N[C@@H]1CC[C@@]2(O)[C@H]3Cc4ccc(O)c5c4[C@@]2(CCN3CC2CC2)[C@H]1O5)c1cccc2cc(Br)[nH]c12 |  |  |  | inactive | 36.2% | 9.46 | 9.06 | 1.3 | 9.34 | 8.8 |  |  |  |  |  |  |  | 
4 | O=C(N[C@H]1CC[C@@]2(O)[C@H]3Cc4ccc(O)c5c4[C@@]2(CCN3CC2CC2)[C@H]1O5)c1cccc2c(C3CCCC3)c[nH]c12 |  |  |  | inactive | 12.3% | 8.58 | 8.69 | 7.9 | 7.68 | 10.6 |  |  |  |  |  |  |  | 
5 | O=C(N[C@@H]1CC[C@@]2(O)[C@H]3Cc4ccc(O)c5c4[C@@]2(CCN3CC2CC2)[C@H]1O5)c1cccc2c(-c3ccccc3)c[nH]c12 |  |  |  | inactive | 8.47% | 8.84 | 8.75 | 17.9 | 7.58 | 33.8 |  |  |  |  |  |  |  | 
6 | O=C(N[C@@H]1CC[C@@]2(O)[C@H]3Cc4ccc(O)c5c4[C@@]2(CCN3CC2CC2)[C@H]1O5)c1cccc2c([N+](=O)[O-])c[nH]c12 |  |  |  |  |  | 9.27 | 8.95 | 1.5 | 9.10 | 47.5 | 60.9% | Active |  |  |  |  |  | 
7 | O=C(N[C@H]1CC[C@@]2(O)[C@H]3Cc4ccc(O)c5c4[C@@]2(CCN3CC2CC2)[C@H]1O5)c1cccc2c(Cl)c[nH]c12 |  |  |  | inactive | 13.2% | 9.01 | 8.44 | 6.1 | 8.22 | 37.9 |  |  |  |  |  |  |  | 
8 | CC(C)c1c[nH]c2c(C(=O)N[C@H]3CC[C@@]4(O)[C@H]5Cc6ccc(O)c7c6[C@@]4(CCN5CC4CC4)[C@H]3O7)cccc12 |  |  |  | inactive | 8.37% | 8.56 | 8.61 | 4 | 7.96 | 9.3 |  |  |  |  |  |  |  | 
9 | O=Cc1c[nH]c2c(C(=O)N[C@@H]3CC[C@@]4(O)[C@H]5Cc6ccc(O)c7c6[C@@]4(CCN5CC4CC4)[C@H]3O7)cccc12 |  |  |  | inactive | 21.3% | 9.16 | 8.92 | 5.8 | 8.39 | < 35.1 |  |  |  |  |  |  |  | 
10 | Cc1cc2cccc(C(=O)N[C@@H]3CC[C@@]4(O)[C@H]5Cc6ccc(O)c7c6[C@@]4(CCN5CC4CC4)[C@H]3O7)c2[nH]1 |  |  |  | inactive | 21.8% | 9.51 | 8.82 | 2.6 | 9.10 | 51.1 |  |  |  |  |  |  |  | 
11 | O=C(N[C@H]1CC[C@@]2(O)[C@H]3Cc4ccc(O)c5c4[C@@]2(CCN3CC2CC2)[C@H]1O5)c1cccc2c(C3CCCCC3)c[nH]c12 |  |  |  | inactive | 20.5% | 8.68 | 8.58 | 4.6 | 8.02 | 8.9 |  |  |  |  |  |  |  | 
12 | Cc1c[nH]c2c(C(=O)N[C@@H]3CC[C@@]4(O)[C@H]5Cc6ccc(O)c7c6[C@@]4(CCN5CC4CC4)[C@H]3O7)cccc12 |  |  |  |  |  | 9.34 | 8.91 |  | 9.00 |  | 44% | Active |  |  |  |  |  | 
13 | CC(=O)Nc1c[nH]c2c(C(=O)N[C@H]3CC[C@@]4(O)[C@H]5Cc6ccc(O)c7c6[C@@]4(CCN5CC4CC4)[C@H]3O7)cccc12 |  |  |  | inactive | 9.97% | 9.64 | 8.83 | 9.4 | 8.68 | 23 |  |  |  |  |  |  |  | 
14 | O=C(N[C@@H]1CC[C@@]2(O)[C@H]3Cc4ccc(O)c5c4[C@@]2(CCN3CC2CC2)[C@H]1O5)c1cccc2cc(-c3ccccc3)[nH]c12 |  |  |  | inactive | 10.2% | 8.49 | 8.26 | 0.4 | 8.94 | 7.3 |  |  |  |  |  |  |  | 
15 | O=C(N[C@H]1CC[C@@]2(O)[C@H]3Cc4ccc(O)c5c4[C@@]2(CCN3CC2CC2)[C@H]1O5)c1cccc2cc[nH]c12 |  |  |  |  | 19.1% |  |  |  |  |  |  |  | 48.3% | 2.07 mg/kg | 76.8% | Active | inactive | inactive
16 | O=C(N[C@@H]1CC[C@@]2(O)[C@H]3Cc4ccc(O)c5c4[C@@]2(CCN3CC2CC2)[C@H]1O5)c1cccc2c(Cl)c[nH]c12 |  |  |  |  |  | 9.21 | 8.98 | 0.5 |  | 7.2 | 59.5% | Active |  |  |  |  |  | 
17 | N#Cc1c[nH]c2c(C(=O)N[C@@H]3CC[C@@]4(O)[C@H]5Cc6ccc(O)c7c6[C@@]4(CCN5CC4CC4)[C@H]3O7)cccc12 |  |  |  | inactive | 38.8% | 9.42 | 8.51 | 2.7 | 9.00 | 67.4 |  |  |  |  |  |  |  | 

Reference: ChEMBL document CHEMBL5316274 (J Med Chem, 2023)
